In the library only some 1.3% were active in any assay of this set; here they are far more common.
CHT PAM – allosteric activators of human choline transporter CHT | Q9GZV3 | CHT-expressing cells, membrane potential dye, choline EC20; stronger effect = higher value; LV-AA mutant CHT in HEK293 cells | B-score at 10 µM | 0.49% of 310,000 active | AID 488977;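 active = initial fluorescence not abnormally high and integrated response B-score, plate-corrected, over 3 SD above library mean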
procasp7 counter – counter-screen for procaspase-3 activators: activators of human procaspase-7; activation, % at 8.5 µM; recombinant procaspase-7, Ac-DEVD-pNA absorbance 405 nm; D23A/D198A/D206A triple mutant, cannot self-cleave; scale: DMSO 0, 5 µM enzyme 100; AID 463210; P55210; 0.093% of 330,000 active;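 active = percent activation above the screen-wide mean plus 3 SD, cut at about 25% in these data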
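Assay system: Uncleavable procaspase-7 mutant enzyme / Input: 2 µM procaspase-7 mutant as dispensed / Dosing: single nominal 8.5 µM compound dose, 0.8% DMSO final / Timing: 1 h enzyme–compound preincubation and 2 h substrate reaction, both 25 °C / Detection: p-Nitroaniline absorbance at 405 nm, read at 0 and 120 min / Replication: singlicate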
CHT block – inhibitors of human choline transporter CHT; CHT-expressing cells, membrane potential dye, choline response; stronger effect = lower value; B-score at 10 µM; 0.86% of 310,000 active; AID 488975;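 active = B-score over 3 SD under the library average, and starting fluorescence ratio not unusually high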;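 note: choline stimulus applied at its EC90 after an EC20 pre-addition; B-score computed on integrated fluorescence ratio after choline addition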
procasp3 activ – procaspase-3 (human) activation; P42574; recombinant procaspase-3 D3A, Ac-DEVD-pNA absorbance 405 nm; activation, % at 8.5 µM; 0.11% of 330,000 active; AID 463141;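 active = activation above the mean of all tested compounds plus 3 SD, cut at about 21% in these data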;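 note: 0% = DMSO alone and 100% = DMSO wells spiked with extra 5 µM PC-3 D3A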
Target sequence (P42574 whole entry D9A/D28A/D175A): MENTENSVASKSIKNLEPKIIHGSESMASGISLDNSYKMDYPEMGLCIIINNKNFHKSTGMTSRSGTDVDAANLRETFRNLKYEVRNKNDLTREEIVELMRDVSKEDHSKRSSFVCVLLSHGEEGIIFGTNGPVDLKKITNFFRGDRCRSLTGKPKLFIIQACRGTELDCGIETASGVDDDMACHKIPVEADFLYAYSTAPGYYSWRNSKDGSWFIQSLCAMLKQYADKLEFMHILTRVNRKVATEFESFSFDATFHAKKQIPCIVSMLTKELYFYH
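Evaluation: percent activation relative to control range; Material: Procaspase-3 D3A mutant, all three cleavage aspartates alanine; Compound: single dose, 8.5 µM nominal compound, 0.8% DMSO; Replication: one well per compound; Signal: absorbance at 405 nm, 0 and 120 min; Schedule: 1 h preincubation plus 2 h reaction at 25 °C.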
CHT inh conf – human CHT inhibition, confirmatory screen. shares compounds with CHT block. CHT-expressing cells, choline membrane potential dye; LV-to-AA substituted CHT, HEK293 cells. CHT activity remaining % of control (stronger effect = lower value), % at 10 µM. 70% of 2,400 active. AID 493221;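 active = choline transporter activity left, mean of duplicates at 10 µM, below buffer-only control mean minus 3 SD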;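 note: depolarization triggered by choline at its EC90 following an EC20 pre-addition; 0% = hemicholinium-3 full block and 100% = buffer-only control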
HEK293 MPD ctr – CHT inhibitor counter-screen hit in parental HEK293 cells. shares compounds with CHT block. membrane potential dye, choline response; active = decrease or increase beyond buffer ±3SD. membrane potential ratio readout (active if shifted either direction beyond buffer ±3SD; no single direction) at 10 µM. 4% of 2,400 active. AID 493222;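 note: parental cells lack the transporter so any hit is non-specific; ratio is peak minus trough fluorescence over baseline after EC90 choline challenge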
Starred values were filed as active, the others as inactive; i = inactive; . = no result given.

SMILES	CHT PAM	procasp7 counter	CHT block	procasp3 activ	CHT inh conf	HEK293 MPD ctr
O=C(Nc1ccccc1C(=O)NCCCN1CCOCC1)c1ccc(F)cc1F	i	-4	i	2	.	.
COc1cc(OC)cc(C(=O)Nc2nc(CC(=O)NC(C)c3ccccc3)cs2)c1 (stereo unspecified)	i	5	i	16	.	.
O=[N+]([O-])c1cccnc1SCc1ccccc1	i	2	i	6	.	.
CN(C)c1ccc(C(=O)c2ccc(O)cc2O)cc1	i	-70	-6*	-25	61%*	i
Cc1[nH]c(=O)c(C#N)c(C)c1CCC(=O)NCc1ccc(Cl)cc1	i	-7	i	-7	.	.
CC(OC(=O)c1cccc(-n2cnnn2)c1)C(=O)Nc1cccc(Cl)c1 (stereo unspecified)	i	0	i	-6	.	.
O=C(COC(=O)c1ccccc1NC(=O)c1ccccc1)c1cccc([N+](=O)[O-])c1	i	-6	i	3	.	.
COc1ccc(C(=O)Nc2nc3nccc(-c4ccccc4)n3n2)cc1	i	5	-6.4*	-11	i	i
CN(C(=O)CSc1nc2scc(-c3ccccc3)c2c(=O)[nH]1)c1ccccc1	.	-29	.	-5	.	.
COc1ccc(NC(C)=O)cc1CNC(=O)CN1CCOCC1	i	4	i	5	.	.
CC(C)=CCc1c(O)cc2oc3c(CC=C(C)C)c(O)c(O)c(CC=C(C)C)c3c(=O)c2c1O	i	9	-6.5*	14	i	i
O=C(C[n+]1cn(C(F)F)c2ccccc21)c1ccc(Br)cc1	i	-23	i	1	.	.
S=c1[nH]c2cc(Cl)ccc2s1	i	-11	-5*	-13	54%*	i
Cc1cccc(C(=O)NC(=S)NNC(=O)Cc2ccccc2)c1	i	7	-6.7*	9	52%*	i
COc1ccc(OCCOC(=O)CN2C(=O)NC3(CCCC3)C2=O)cc1	i	0	i	-8	.	.
O=C(Nc1ccccc1F)C1CCCN1S(=O)(=O)c1cccc2nsnc12 (stereo unspecified)	i	1	i	6	.	.
CCOC(=O)c1c(NC(=O)CSc2nnc(-c3cccc(C)c3)n2CC)sc(C(C)=O)c1C	i	1	i	-3	.	.
CCOC(=O)c1cnc2c(Cl)cc(Cl)cc2c1NCCOCCO	i	5	-10*	-2	34%*	i
CCOC(=O)C1CCCN(C(=O)CNC(=O)c2ccc(Br)o2)C1 (stereo unspecified)	.	-6	.	-6	.	.
c1ccc(Sc2ncnc3ccccc23)cc1	i	12	-5*	7	i	i
Nc1nc2ccccc2n1CCOc1ccccc1Cl	i	1	-14*	7	.	.
COC(=O)C1CCN(C(=O)CSc2nnc(-c3ccccc3)o2)CC1	i	1	i	7	.	.
COC(=O)C1(CC2CC(c3ccc(Cl)cc3)=NO2)CCN(C(=O)OC(C)(C)C)CC1 (stereo unspecified)	i	4	i	-10	.	.
CC(C)c1nc(SCC(=O)Nc2nccs2)c2ccccc2n1	i	10	i	2	.	.
Oc1c(Br)cc(/C=N/NC(=S)NCc2ccco2)cc1Br	i	-20	-5.1*	11	67%*	i
NS(=O)(=O)c1cccc(NC(=O)CSc2nnc(C3CC3)n2Cc2ccccc2)c1	i	7	-5.9*	-4	i	i
Cc1nn(-c2ccccc2)c(N2CCCC2)c1/C=N/Nc1ccc(S(N)(=O)=O)cc1[N+](=O)[O-]	i	-3	-5*	4	i	i
CC(NC(=O)c1ccc(Br)cc1)c1ccc2c(c1)CCCC2 (stereo unspecified)	i	2	-9.7*	-2	i	i
Cc1onc(-c2ccccc2)c1C(=O)NNC(=S)NC(=O)c1ccc(Br)cc1	i	-7	-6.2*	-10	55%*	i

Source: PubChem BioAssay
